Results published in ChEMBL document CHEMBL5247578, “Effective synthesis of benzimidazoles-imidazo[1,2-a]pyrazine conjugates: A comparative study of mono-and bis-benzimidazoles for antitumor activity” (Eur J Med Chem, 2019).

What was measured:
[1] = n-Octanol/phosphate buffer partition coefficient, logP of the compound at pH 7.4 incubated for 85 mins by shake-flask method; type: physicochemical
Method in brief: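 Octanol–water partition by shake-flask: n-octanol with 0.15 M phosphate buffer pH 7.4 at 10:1 volumes. Buffer-phase absorbance read before mixing, then shaken 50 min and centrifuged at 2500 rpm for 35 min. Buffer absorbance read again; P = (Ai−Af)/Af × Vw/Vo.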

BT-549 = test: Antiproliferative activity against human BT-549 cells assessed as cell growth inhibition at 10 uM incubated for 48 hrs by sulforhodamine B assay relative to control; type: functional
Method in brief: (§1)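 Single-dose NCI-60 prescreen at 10^-5 M. Cells in RPMI 1640 with 5% FBS and 2 mM L-glutamine, seeded 5,000–40,000 cells/well with 24 h preincubation, then drug exposure for 48 h at 37 °C under 5% CO2. Growth read by SRB staining of TCA-fixed cells at 515 nm against time-zero and untreated controls. Negative growth values denote cell kill.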

MDA-MB-231 = test: Antiproliferative activity against human MDA-MB-231 cells assessed as cell growth inhibition at 10 uM incubated for 48 hrs by sulforhodamine B assay relative to control; type: functional
Method in brief: (§2)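 NCI-60 single-dose screen at 10^-5 M. Cells grown in RPMI 1640 with 5% FBS and 2 mM L-glutamine, plated at 5,000–40,000 cells/well, and preincubated 24 h. Drug (DMSO stock) added and incubated 48 h at 37 °C, 5% CO2. Adherent cells fixed with cold TCA, stained with 0.4% SRB in 1% acetic acid, dye solubilized in 10 mM trizma base, A515 read. Percent growth taken against time-zero and untreated control.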

MCF7 = test: Antiproliferative activity against human MCF7 cells assessed as cell growth inhibition at 10 uM incubated for 48 hrs by sulforhodamine B assay relative to control; type: functional; method in brief: as §2
DU-145 = test: Antiproliferative activity against human DU-145 cells assessed as cell growth inhibition at 10 uM incubated for 48 hrs by sulforhodamine B assay relative to control; type: functional
Method in brief: (§3)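 NCI-60 one-dose prescreen at 10^-5 M. Cells grown in RPMI 1640 with 5% FBS and 2 mM glutamine, preincubated 24 h, then exposed 48 h at 37 °C. Adherent lines TCA-fixed, SRB-stained, A515 read. Growth percent relative to time-zero and control; negative values mean cell kill.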

ACHN = test: Antiproliferative activity against human ACHN cells assessed as cell growth inhibition at 10 uM incubated for 48 hrs by sulforhodamine B assay relative to control; type: functional; method in brief: as §1
786-0 = test: Antiproliferative activity against human 786-0 cells assessed as cell growth inhibition at 10 uM incubated for 48 hrs by sulforhodamine B assay relative to control; type: functional; method in brief: as §1
OVCAR-5 = test: Antiproliferative activity against human OVCAR-5 cells assessed as cell growth inhibition at 10 uM incubated for 48 hrs by sulforhodamine B assay relative to control; type: functional; method in brief: as §2
OVCAR-4 = test: Antiproliferative activity against human OVCAR-4 cells assessed as cell growth inhibition at 10 uM incubated for 48 hrs by sulforhodamine B assay relative to control; type: functional; method in brief: as §2
OVCAR-3 = test: Antiproliferative activity against human OVCAR-3 cells assessed as cell growth inhibition at 10 uM incubated for 48 hrs by sulforhodamine B assay relative to control; type: functional; method in brief: as §2
SK-MEL-28 = test: Antiproliferative activity against human SK-MEL-28 cells assessed as cell growth inhibition at 10 uM incubated for 48 hrs by sulforhodamine B assay relative to control; type: functional; method in brief: as §2
SW-620 = test: Antiproliferative activity against human SW620 cells assessed as cell growth inhibition at 10 uM incubated for 48 hrs by sulforhodamine B assay relative to control; type: functional; method in brief: as §2
KM12 = test: Antiproliferative activity against human KM12 cells assessed as cell growth inhibition at 10 uM incubated for 48 hrs by sulforhodamine B assay relative to control; type: functional; method in brief: as §2
NCI-H322M = test: Antiproliferative activity against human NCI-H322M cells assessed as cell growth inhibition at 10 uM incubated for 48 hrs by sulforhodamine B assay relative to control; type: functional; method in brief: as §2
NCI-H226 = test: Antiproliferative activity against human NCI-H226 cells assessed as cell growth inhibition at 10 uM incubated for 48 hrs by sulforhodamine B assay relative to control; type: functional; method in brief: as §2
HOP-92 = test: Antiproliferative activity against human HOP-92 cells assessed as cell growth inhibition at 10 uM incubated for 48 hrs by sulforhodamine B assay relative to control; type: functional; method in brief: as §3
SR = test: Antiproliferative activity against human SR cells assessed as cell growth inhibition at 10 uM incubated for 48 hrs by sulforhodamine B assay relative to control; type: functional; method in brief: as §2
MOLT-4 = test: Antiproliferative activity against human MOLT-4 cells assessed as cell growth inhibition at 10 uM incubated for 48 hrs by sulforhodamine B assay relative to control; type: functional; method in brief: as §2
K562 = test: Antiproliferative activity against human K562 cells assessed as cell growth inhibition at 10 uM incubated for 48 hrs by sulforhodamine B assay relative to control; type: functional; method in brief: as §2
HL-60 = test: Antiproliferative activity against human HL-60 cells assessed as cell growth inhibition at 10 uM incubated for 48 hrs by sulforhodamine B assay relative to control; type: functional; method in brief: as §3
CCRF-CEM = test: Antiproliferative activity against human CCRF-CEM cells assessed as cell growth inhibition at 10 uM incubated for 48 hrs by sulforhodamine B assay relative to control; type: functional; method in brief: as §1
SK-OV-3 = test: Antiproliferative activity against human SK-OV-3 cells assessed as cell growth inhibition at 10 uM incubated for 48 hrs by sulforhodamine B assay relative to control; type: functional; method in brief: as §2
UACC-257 = test: Antiproliferative activity against human UACC-257 cells assessed as cell growth inhibition at 10 uM incubated for 48 hrs by sulforhodamine B assay relative to control; type: functional; method in brief: as §2
TK-10 = test: Antiproliferative activity against human TK-10 cells assessed as cell growth inhibition at 10 uM incubated for 48 hrs by sulforhodamine B assay relative to control; type: functional; method in brief: as §2
CAKI-1 = test: Antiproliferative activity against human CAKI-1 cells assessed as cell growth inhibition at 10 uM incubated for 48 hrs by sulforhodamine B assay relative to control; type: functional; method in brief: as §1
HOP-62 = test: Antiproliferative activity against human HOP-62 cells assessed as cell growth inhibition at 10 uM incubated for 48 hrs by sulforhodamine B assay relative to control; type: functional; method in brief: as §3

logD at 1.417 h [1]	SMILES	inhibition at 10 µM (BT-549)	inhibition at 10 µM (MDA-MB-231)	inhibition at 10 µM (MCF7)	inhibition at 10 µM (DU-145)	inhibition at 10 µM (ACHN)	inhibition at 10 µM (786-0)	inhibition at 10 µM (OVCAR-5)	inhibition at 10 µM (OVCAR-4)	inhibition at 10 µM (OVCAR-3)	inhibition at 10 µM (SW-620)	inhibition at 10 µM (KM12)	inhibition at 10 µM (NCI-H322M)	inhibition at 10 µM (NCI-H226)	inhibition at 10 µM (HOP-92)	inhibition at 10 µM (SR)	inhibition at 10 µM (MOLT-4)	inhibition at 10 µM (K562)	inhibition at 10 µM (HL-60)	inhibition at 10 µM (CCRF-CEM)	also measured
2.01	Fc1ccc(-c2cn3ccnc3c(-c3ccc4ncn(C5CCCCC5)c4c3)n2)cc1	20.3%	15.8%	9.17%	1.17%	9.02%	11.2%	10.3%	5.73%	7.88%	8.38%	3.49%	0.01%	23.3%	35.2%	20.4%	25.2%	24.7%	2.03%	33.4%	inhibition at 10 µM (SK-MEL-28): 2.67%
1.51	Clc1ccc(-c2cn3ccnc3c(-c3ccc4ncn(C5CCCCC5)c4c3)n2)cc1	23.8%	15.3%	21.8%	–	5.45%	12.1%	0.84%	4.57%	10.8%	14%	10.6%	–	19.4%	30.5%	18.5%	8.87%	44.5%	15.6%	11.4%	inhibition at 10 µM (SK-OV-3): 6.14%; inhibition at 10 µM (UACC-257): 5.44%; inhibition at 10 µM (SK-MEL-28): 12.1%
1.72	COc1ccccc1-c1cn2ccnc2c(-c2ccc3ncn(C4CCCCC4)c3c2)n1	–	15.9%	8.4%	–	4.48%	12.3%	6.61%	13.2%	6.57%	3.4%	3.58%	–	25.7%	47.8%	26.3%	22.4%	22.6%	14.6%	17.4%	inhibition at 10 µM (SK-OV-3): 10.6%
1.73	Brc1ccc(-c2cn3ccnc3c(-c3ccc4ncn(C5CCCCC5)c4c3)n2)cc1	35.1%	22.8%	46.4%	5.66%	21.4%	18%	8.95%	10.5%	26.3%	21.9%	23.3%	4.21%	23.3%	34.1%	60.6%	20.4%	59%	23.2%	–	inhibition at 10 µM (SK-OV-3): 6.44%; inhibition at 10 µM (UACC-257): 7.3%; inhibition at 10 µM (SK-MEL-28): 28.3%
1.88	O=Cc1ccc(-c2cn3ccnc3c(-c3ccc4ncn(Cc5ccccc5)c4c3)n2)cc1	33.8%	51.2%	47.8%	24.3%	11.6%	46.7%	–	16.9%	23.7%	4.21%	3.69%	11.2%	0.53%	43%	47.5%	58.7%	–	16.5%	77.9%	inhibition at 10 µM (TK-10): 0.75%; inhibition at 10 µM (CAKI-1): 36.5%; inhibition at 10 µM (SK-OV-3): 5.11%; inhibition at 10 µM (SK-MEL-28): 7.54%; inhibition at 10 µM (HOP-62): 23.8%
1.95	Fc1ccccc1-c1cn2ccnc2c(-c2ccc3ncn(C4CCCCC4)c3c2)n1	4.08%	21.3%	11.2%	0.96%	13.2%	2.94%	6.64%	4.51%	0.17%	9.53%	2.45%	–	28.6%	37%	16.3%	22.5%	22.8%	9.3%	22.5%	–
–	Brc1cn2ccnc2c(-c2ccc3ncn(C4CCCCC4)c3c2)n1	5.16%	24.2%	47.6%	6.2%	11.5%	10%	6.64%	9.15%	15.8%	–	67.7%	18.1%	22.5%	30.7%	26.8%	26.3%	18%	18%	7.68%	inhibition at 10 µM (TK-10): 5.55%; inhibition at 10 µM (HOP-62): 21.7%
2	c1ccc(Cn2cnc3ccc(-c4nc(-c5cccc6ccccc56)cn5ccnc45)cc32)cc1	–	28.7%	29.2%	–	12.3%	12.4%	1.83%	7.88%	1.44%	–	11%	1.34%	–	42.5%	12.4%	22.3%	–	–	6.22%	inhibition at 10 µM (CAKI-1): 27.1%; inhibition at 10 µM (HOP-62): 14%
1.5	O=Cc1ccc(-c2cn3ccnc3c(-c3ccc4ncn(C5CCCCC5)c4c3)n2)cc1	33.8%	51.2%	47.8%	24.3%	11.6%	46.7%	–	16.9%	23.7%	4.21%	3.69%	11.2%	0.53%	43%	47.5%	58.7%	–	16.5%	77.9%	inhibition at 10 µM (TK-10): 0.75%; inhibition at 10 µM (CAKI-1): 36.5%; inhibition at 10 µM (SK-OV-3): 5.11%; inhibition at 10 µM (SK-MEL-28): 7.54%; inhibition at 10 µM (HOP-62): 23.8%
